Test results: ChEMBL document CHEMBL1127473, “Estrone sulfamates: potent inhibitors of estrone sulfatase with therapeutic potential” (J Med Chem, 1994)
pIC50: −log10 of the molar value. Calls of active or inactive are those of the source. No cut-off for these calls is given here.

Key:
[1] = target: T1, Steryl-sulfatase (Homo sapiens) (UniProt P08842); test: Tested for inhibition of estrone sulfatase in MCF-7 breast cancer cells using 2 nM substrate concentration at 0.1 uM; format: cell-based; conditions: MCF7
T1 sequence (whole entry): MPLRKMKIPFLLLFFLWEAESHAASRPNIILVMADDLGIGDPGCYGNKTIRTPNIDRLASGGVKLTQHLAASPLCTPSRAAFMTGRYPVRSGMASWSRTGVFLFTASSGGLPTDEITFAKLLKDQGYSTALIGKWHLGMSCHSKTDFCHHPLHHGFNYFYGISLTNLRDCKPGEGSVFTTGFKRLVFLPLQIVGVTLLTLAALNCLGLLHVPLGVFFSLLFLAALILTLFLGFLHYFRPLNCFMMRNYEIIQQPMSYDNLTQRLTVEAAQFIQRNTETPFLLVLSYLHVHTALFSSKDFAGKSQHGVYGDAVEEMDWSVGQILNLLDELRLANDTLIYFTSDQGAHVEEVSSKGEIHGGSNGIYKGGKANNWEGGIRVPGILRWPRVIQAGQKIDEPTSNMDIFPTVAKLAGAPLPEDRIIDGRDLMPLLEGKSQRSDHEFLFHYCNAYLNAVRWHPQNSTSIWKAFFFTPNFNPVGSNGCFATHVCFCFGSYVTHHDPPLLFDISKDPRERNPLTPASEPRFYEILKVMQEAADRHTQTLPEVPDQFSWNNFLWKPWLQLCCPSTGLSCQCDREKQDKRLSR

[2] = target: T1, Steryl-sulfatase (Homo sapiens); test: Tested for inhibition of estrone sulfatase in MCF-7 breast cancer cells using 2 nM substrate concentration at 1 uM; format: cell-based; conditions: MCF7
[3] = target: T1, Steryl-sulfatase (Homo sapiens); test: Tested for inhibition of estrone sulfatase in MCF-7 breast cancer cells using 2 nM substrate concentration at 10 uM; format: cell-based; conditions: MCF7
Steryl-sulfatase = target: T2, Steryl-sulfatase (Homo sapiens, UniProt P08842); test: Tested for inhibition of estrone sulfatase in placental microsomal preparation (100000 g pellet) using substrate concentration of 20 uM; format: microsomes, Placenta
T2 sequence (P08842 whole entry): T1 sequence (whole entry)
In short: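 Placental microsomal preparation (100 000-g pellet) assayed with saturating [3H]estrone sulfate substrate (20 μM); IC50 derived for sulfatase inhibition.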

[4] = target: T1, Steryl-sulfatase (Homo sapiens); test: Tested for inhibition of estrone sulfatase in MCF-7 breast cancer cells using 2 nM substrate concentration at 1 uM; NI=No inhibition; format: cell-based; conditions: MCF7
[5] = target: T1, Steryl-sulfatase (Homo sapiens); test: Tested for inhibition of estrone sulfatase in MCF-7 breast cancer cells using 2 nM substrate concentration at 10 uM; NI=No inhibition; format: cell-based; conditions: MCF7
[6] = target: T1, Steryl-sulfatase (Homo sapiens); test: Tested for enzyme activity recovered after 20h in MCF-7 breast cancer cells at 1 uM; conditions: MCF7
[7] = target: T1, Steryl-sulfatase (Homo sapiens); conditions: MCF7; 1 uM

| Structure (SMILES) | inhibition [1] | inhibition [2] | inhibition [3] | pIC50 (Steryl-sulfatase) | inhibition [4] | inhibition [5] | % activity recovered [6] | % activity recovered [7] |
| --- | --- | --- | --- | --- | --- | --- | --- | --- |
| CSP(=O)(O)Oc1ccc2c(c1)CC[C@@H]1[C@@H]2CC[C@]2(C)C(=O)CC[C@@H]12 | 52% | 74% | 96% | 4.37 |  |  |  |  |
| CN(C)S(=O)(=O)Oc1ccc2c(c1)CCCC2 |  |  |  |  | inactive | inactive |  |  |
| CNS(=O)(=O)Oc1ccc2c(c1)CCCC2 |  |  | 22% |  |  |  |  |  |
| NS(=O)(=O)Oc1ccc2c(c1)CCCC2 |  | 47% | 97% |  |  |  |  |  |
| CN(C)S(=O)(=O)Oc1ccc2c(c1)CCC1[C@@H]2CC[C@]2(C)C(=O)CC[C@@H]12 (single isomer, unassigned) | 79% | 87% | 90% |  |  |  | 80% |  |
| CNS(=O)(=O)Oc1ccc2c(c1)CCC1[C@@H]2CC[C@]2(C)C(=O)CC[C@@H]12 (single isomer, unassigned) |  | 87% | 93% |  |  |  | > 50% |  |
| C[C@]12CC[C@@H]3c4ccc(OS(N)(=O)=O)cc4CCC3[C@@H]1CCC2=O (single isomer, unassigned) [EMATE] | > 99% | > 99% | > 99% | 7.10 |  |  |  | inactive |
